Laboratory results from ChEMBL document CHEMBL3098054, “The synthesis of novel taxoids for oral administration” (Bioorg Med Chem, 2014).

What was measured:
HT-29 = assay: Cytotoxicity against human HT-29 cells at 1 uM after 72 hrs by MTT assay; assay type: functional; conditions: HT-29, 72 h, read-out: GI
Summary of the method: (§1)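 Cells plated at 2000–5000/well, attached overnight at 37 °C. DMSO stocks (100 mM) serially diluted in medium to a final 1 µM, tested in duplicate wells. Exposure 72 h at 37 °C, 5% CO₂. MTT (5 mg/mL, 10 µL) added for 4 h. Lysis in 10% SDS / 5% isopropanol / 0.012 N HCl, then OD read at 580–680 nm.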

A-375 = assay: Cytotoxicity against human A375 cells at 1 uM after 72 hrs by MTT assay; assay type: functional; conditions: A-375, 72 h, read-out: GI
Summary of the method: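 Cells plated at 2000–5000/well, attached overnight at 37 °C. DMSO stocks (100 mM) serially diluted in medium to a final 1 µM, tested in duplicate wells. MTT (5 mg/mL, 10 µL) added for 4 h. Lysis in 10% SDS / 5% isopropanol / 0.012 N HCl, then OD read at 580–680 nm.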

MCF7 [1] = assay: Cytotoxicity against human MCF7 cells at 1 uM after 72 hrs by MTT assay; assay type: functional; conditions: MCF7, 72 h, read-out: GI; summary of the method: as §1
DU-145 = assay: Cytotoxicity against human DU145 cells at 1 uM after 72 hrs by MTT assay; assay type: functional; conditions: DU-145, 72 h, read-out: GI; summary of the method: as §1
HeLa = assay: Cytotoxicity against human HeLa cells at 1 uM after 72 hrs by MTT assay; assay type: functional; conditions: read-out: GI; summary of the method: as §1
NCI-H460 = assay: Cytotoxicity against human NCI-H460 cells at 1 uM after 72 hrs by MTT assay; assay type: functional; conditions: NCI-H460, 72 h, read-out: GI; summary of the method: as §1
A2780 = assay: Cytotoxicity against human A2780 cells at 1 uM after 72 hrs by MTT assay; assay type: functional; conditions: A2780, 72 h, read-out: GI; summary of the method: as §1
HL-60 = assay: Cytotoxicity against human HL60 cells at 1 uM after 72 hrs by MTT assay; assay type: functional; conditions: HL-60, 72 h, read-out: GI; summary of the method: as §1
[2] = Apparent permeability from apical to basolateral side in human Caco2 cells at 10 uM after 90 mins by LC-MS/MS analysis; assay type: ADME, cell-based, Caco-2; conditions: Caco-2
MCF7 [3] = assay: Cytotoxicity against human MCF7 cells after 72 hrs by MTT assay; assay type: functional, cell-based; conditions: MCF7, 72 h
Summary of the method: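 MCF-7 cells exposed to compound for 72 h and read by MTT. At least six replicate wells per assay, run on three separate occasions. IC₅₀ given as mean with standard deviation.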

| SMILES | inhibition of growth at 1 µM (HT-29) | inhibition of growth at 1 µM (A-375) | inhibition of growth at 1 µM (MCF7 [1]) | inhibition of growth at 1 µM (DU-145) | inhibition of growth at 1 µM (HeLa) | inhibition of growth at 1 µM (NCI-H460) | inhibition of growth at 1 µM (A2780) | inhibition of growth at 1 µM (HL-60) | Papp A→B at 1.5 h, 10 µM [2] | IC50 (MCF7 [3]) |
| --- | --- | --- | --- | --- | --- | --- | --- | --- | --- | --- |
| CO[C@H]1C(=O)[C@]2(C)[C@@H](OC)C[C@H]3OC[C@@]3(OC(C)=O)[C@H]2[C@H](OC(=O)c2ccccc2)[C@]2(O)C[C@H](OC(=O)[C@H](O)[C@@H](NC(=O)c3ccccc3)c3ccccc3)C(C)=C1C2(C)C | 87.5% | 89.7% | 92.1% | 86.4% | 102% | 85% | 95.2% | 97.2% | – | – |
| CO[C@H]1C(=O)[C@]2(C)CC[C@H]3OC[C@@]3(OC(C)=O)[C@H]2[C@H](OC(=O)c2ccccc2)[C@]2(O)C[C@H](OC(=O)[C@H](O)[C@@H](NC(=O)OC(C)(C)C)c3ccccc3)C(C)=C1C2(C)C | – | – | – | – | 101% | – | – | – | 3.64 ×10⁻⁶ cm/s | 3.33 nM |
| CO[C@H]1C[C@H]2OC[C@@]2(OC(C)=O)[C@H]2[C@H](OC(=O)c3ccccc3)[C@]3(O)C[C@H](OC(=O)[C@H](O)[C@@H](NC(=O)c4ccccc4)c4ccccc4)C(C)=C([C@@H](OC(=O)N(C)C)C(=O)[C@]12C)C3(C)C | 87.9% | 87.7% | 85.7% | 87.1% | 102% | 86.5% | 96.3% | 97.5% | 2.94 ×10⁻⁶ cm/s | – |
| CO[C@H]1C[C@H]2OC[C@@]2(OC(C)=O)[C@H]2[C@H](OC(=O)c3ccccc3)[C@]3(O)C[C@H](OC(=O)[C@H](O)[C@@H](NC(=O)OC(C)(C)C)c4ccccn4)C(C)=C([C@@H](OC(=O)N(C)C)C(=O)[C@]12C)C3(C)C | – | – | – | – | 100% | – | – | – | 3.02 ×10⁻⁶ cm/s | – |
| COC(=O)O[C@H]1C(=O)[C@]2(C)[C@@H](OC)C[C@H]3OC[C@@]3(OC(C)=O)[C@H]2[C@H](OC(=O)c2ccccc2)[C@]2(O)C[C@H](OC(=O)[C@H](O)[C@@H](NC(=O)c3ccccc3)c3ccccc3)C(C)=C1C2(C)C | 88.8% | 94.2% | 95.5% | 86.2% | 101% | 86.4% | 95.8% | 96.8% | 4.38 ×10⁻⁶ cm/s | – |
| CO[C@H]1C(=O)[C@]2(C)[C@@H](OC(=O)N(C)C)C[C@H]3OC[C@@]3(OC(C)=O)[C@H]2[C@H](OC(=O)c2ccccc2)[C@]2(O)C[C@H](OC(=O)[C@H](O)[C@@H](NC(=O)OC(C)(C)C)c3ccccn3)C(C)=C1C2(C)C | – | – | – | – | 103% | – | – | – | 4.41 ×10⁻⁶ cm/s | 46.6 nM |
| COC(=O)O[C@H]1C[C@H]2OC[C@@]2(OC(C)=O)[C@H]2[C@H](OC(=O)c3ccccc3)[C@]3(O)C[C@H](OC(=O)[C@H](O)[C@@H](NC(=O)c4ccccc4)c4ccccc4)C(C)=C([C@@H](OC)C(=O)[C@]12C)C3(C)C | 89.7% | 94% | 107% | 88.3% | 102% | 90.3% | 96.9% | 97.8% | 3.32 ×10⁻⁶ cm/s | – |
| COC(=O)O[C@H]1C[C@H]2OC[C@@]2(OC(C)=O)[C@H]2[C@H](OC(=O)c3ccccc3)[C@]3(O)C[C@H](OC(=O)[C@H](O)[C@@H](NC(=O)OC(C)(C)C)c4ccccn4)C(C)=C([C@@H](OC)C(=O)[C@]12C)C3(C)C | – | – | – | – | 102% | – | – | – | 4.53 ×10⁻⁶ cm/s | – |
| CO[C@H]1C(=O)[C@]2(C)[C@@H](OC)C[C@H]3OC[C@@]3(OC(C)=O)[C@H]2[C@H](OC(=O)c2ccccc2)[C@]23OC(=O)O[C@H]2[C@H](OC(=O)[C@H](O)[C@@H](NC(=O)OC(C)(C)C)c2ccccn2)C(C)=C1C3(C)C | – | – | – | – | – | – | – | – | 3.66 ×10⁻⁶ cm/s | 3.4 nM |
| CO[C@H]1C(=O)[C@]2(C)[C@@H](OC)C[C@H]3OC[C@@]3(OC(C)=O)[C@H]2[C@H](OC(=O)c2ccccc2)[C@]23OC(=O)O[C@H]2[C@H](OC(=O)[C@H](O)[C@H](CC(C)C)NC(=O)OC(C)(C)C)C(C)=C1C3(C)C | – | – | – | – | – | – | – | – | 2.57 ×10⁻⁶ cm/s | 4.04 nM |
| CO[C@H]1C[C@H]2OC[C@@]2(OC(C)=O)[C@H]2[C@H](OC(=O)c3ccccc3)[C@]34OC(=O)O[C@H]3[C@H](OC(=O)[C@H](O)[C@@H](NC(=O)OC(C)(C)C)c3ccccn3)C(C)=C([C@@H](OC(=O)N(C)C)C(=O)[C@]12C)C4(C)C | – | – | – | – | – | – | – | – | 4.68 ×10⁻⁶ cm/s | 14.3 nM |
| CO[C@H]1C[C@H]2OC[C@@]2(OC(C)=O)[C@H]2[C@H](OC(=O)c3ccccc3)[C@]34OC(=O)O[C@H]3[C@H](OC(=O)[C@H](O)[C@H](CC(C)C)NC(=O)OC(C)(C)C)C(C)=C([C@@H](OC(=O)N(C)C)C(=O)[C@]12C)C4(C)C | – | – | – | – | – | – | – | – | 1.07 ×10⁻⁶ cm/s | 6.44 nM |
| COC(=O)O[C@H]1C(=O)[C@]2(C)[C@@H](OC)C[C@H]3OC[C@@]3(OC(C)=O)[C@H]2[C@H](OC(=O)c2ccccc2)[C@]23OC(=O)O[C@H]2[C@H](OC(=O)[C@H](O)[C@@H](NC(=O)OC(C)(C)C)c2ccccc2)C(C)=C1C3(C)C | – | – | – | – | – | – | – | – | < 1.43 ×10⁻⁶ cm/s | 3.24 nM |
| CO[C@H]1C(=O)[C@]2(C)[C@@H](OC(=O)N(C)C)C[C@H]3OC[C@@]3(OC(C)=O)[C@H]2[C@H](OC(=O)c2ccccc2)[C@]23OC(=O)O[C@H]2[C@H](OC(=O)[C@H](O)[C@@H](NC(=O)OC(C)(C)C)c2ccccn2)C(C)=C1C3(C)C | – | – | – | – | – | – | – | – | 2.46 ×10⁻⁶ cm/s | 18.2 nM |
| COC(=O)O[C@H]1C[C@H]2OC[C@@]2(OC(C)=O)[C@H]2[C@H](OC(=O)c3ccccc3)[C@]34OC(=O)O[C@H]3[C@H](OC(=O)[C@H](O)[C@@H](NC(=O)OC(C)(C)C)c3ccccc3)C(C)=C([C@@H](OC)C(=O)[C@]12C)C4(C)C | – | – | – | – | – | – | – | – | 3.93 ×10⁻⁶ cm/s | 3.84 nM |
| CO[C@H]1C(=O)[C@]2(C)[C@@H](OC)C[C@H]3OC[C@@]3(OC(C)=O)[C@H]2[C@H](OC(=O)c2ccccc2)[C@]2(O)C[C@H](OC(=O)[C@H](O)[C@@H](NC(=O)OC(C)(C)C)c3ccccc3)C(C)=C1C2(C)C [CABAZITAXEL] | 87.2% | 97% | 88.5% | 83.1% | 98.2% | 79.8% | 93.8% | 97.8% | 3.73 ×10⁻⁶ cm/s | – |
| CC[C@H]1OC(=O)[C@H](C)[C@@H](O[C@H]2C[C@@](C)(OC)[C@@H](O)[C@H](C)O2)[C@H](C)[C@@H](O[C@@H]2O[C@H](C)C[C@H](N(C)C)[C@H]2O)[C@](C)(O)C[C@@H](C)C(=O)[C@H](C)[C@@H](O)[C@]1(C)O [ERYTHROMYCIN] | – | – | – | – | – | – | – | – | 0.58 ×10⁻⁶ cm/s | – |
